# Screens: PubChem, several laboratories
# FAS TE block = inhibitors of human fatty acid synthase thioesterase domain; P49327; recombinant FAS-TE, OMFH fluorogenic substrate, fluorescence endpoint; inhibition, % at 15 µM; hit rate 0.67% among 360,000; AID 602261;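 active = compounds whose normalised, plate-corrected inhibition of enzyme fluorescence in the single-dose primary screen is 50% or more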
# SENP1 FRET inh = blocks the human SENP1 SUMO protease catalytic domain. recombinant SENP1 catalytic domain, CyPet-SUMO1-YPet FRET cleavage. AID 624204. hit rate 0.21% among 360,000. Q9P0U3. inhibition, % at 10 µM;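 active = inhibition at least 30% at 10 µM, raw YFP signal under a set limit, fluorescence ratio 0.5 to 1.5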
#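 System: Recombinant human SENP1 catalytic domain, His6-tagged | Incubation: Enzyme reaction for 50 min at room temperature, dark | Medium: Tris pH 8 with BME, BSA, NP40 and catalase | Also added: 25 nM SUMO1 FRET substrate | Compound: 10 µM single point, 0.5% DMSO | Measured by: FRET fluorescence in CFP and YFP emission channels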
# ABCB6 inh MLPCN = inhibitors of human ABC transporter ABCB6; Q9NP58; fluorescence ratio to DMSO, % at 10 µM; hit rate 0.19% among 360,000; AID 602162; K562-ABCB6 porphyrin accumulation, flow cytometry, 1 h; stronger effect = lower value;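 active = fluorescence ratio to DMSO below 75%, the collection mean minus 3 SD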;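 note: signal is porphyrin accumulated inside mitochondria; lower ratio means ABCB6 inhibition with less porphyrin fluorescence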
# Target sequence (Q9NP58 whole entry, looked up): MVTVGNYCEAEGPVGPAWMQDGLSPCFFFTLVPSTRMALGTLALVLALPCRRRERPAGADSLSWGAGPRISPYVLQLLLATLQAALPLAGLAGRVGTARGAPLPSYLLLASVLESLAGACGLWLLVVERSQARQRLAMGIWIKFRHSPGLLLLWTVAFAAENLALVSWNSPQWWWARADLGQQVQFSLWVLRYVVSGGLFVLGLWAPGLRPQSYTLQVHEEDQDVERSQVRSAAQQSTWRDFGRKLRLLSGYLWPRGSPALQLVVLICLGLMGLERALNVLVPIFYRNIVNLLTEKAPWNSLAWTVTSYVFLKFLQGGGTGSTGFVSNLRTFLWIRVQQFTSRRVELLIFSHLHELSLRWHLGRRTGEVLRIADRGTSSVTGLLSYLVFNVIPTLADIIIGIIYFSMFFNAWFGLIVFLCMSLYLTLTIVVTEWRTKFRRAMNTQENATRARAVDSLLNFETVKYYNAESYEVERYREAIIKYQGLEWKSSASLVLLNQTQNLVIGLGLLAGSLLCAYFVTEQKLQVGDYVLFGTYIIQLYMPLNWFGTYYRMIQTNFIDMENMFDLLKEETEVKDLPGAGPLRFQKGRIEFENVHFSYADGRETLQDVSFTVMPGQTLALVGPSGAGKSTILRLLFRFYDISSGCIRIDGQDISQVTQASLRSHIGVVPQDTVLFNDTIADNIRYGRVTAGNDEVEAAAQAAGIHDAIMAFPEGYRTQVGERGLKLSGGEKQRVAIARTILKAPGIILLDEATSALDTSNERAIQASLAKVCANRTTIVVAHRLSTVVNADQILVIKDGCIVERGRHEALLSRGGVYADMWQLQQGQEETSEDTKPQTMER
# hiPSC survival = increases survival of single human iPS cells; hiPSC single-cell survival, ATPlite luminescence; 100% = ROCK inhibitor wells, 0% = DMSO; survival enhancement, % at 20 µM; hit rate 0.044% among 360,000; AID 602274; in the data active = survival enhancement above about 18%;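 note: cells exposed to compounds for 16 hours before the ATP read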
# FAS-TE conf = FAS thioesterase (human) inhibition, confirmation. hit rate 45% among 2,300. recombinant FAS-TE, OMFH fluorogenic substrate, fluorescence. shares compounds with FAS TE block. inhibition, % at 15 µM. AID 624325;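 active = compounds inhibiting the enzyme by at least 50% at 15 µM in any one of the replicates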
# A number is an active result; 0 = inactive; - = no result given. A selection: hits, their analogues and other compounds. The true share with any hit is near 1.1%.
SMILES,FAS TE block,SENP1 FRET inh,ABCB6 inh MLPCN,hiPSC survival,FAS-TE conf
Cc1ccc(Cl)cc1N1CCN(S(=O)(=O)c2ccc3c(c2)oc(=O)n3C)CC1,52.0,0,0,0,0
O=C(Nc1cccnc1)C1CCC(CNS(=O)(=O)c2cccc3nsnc23)CC1 (stereo not drawn),0,0,0,0,-
CCN(CC)C(=O)C1=C(C)N(Cc2ccc(F)cc2)C(=O)C(CC(=O)NC(c2ccccc2)c2ccccc2)C1 (stereo not drawn),54,0,0,0,31
CCOC(=O)C1=C(C)Nc2sc(C(=O)c3ccc(C)cc3)c(N)c2C1c1ccc(C(=O)OC)cc1 (stereo not drawn),67.0,0,0,0,0
O=C(Cn1cc(C(F)(F)F)cc(Cl)c1=O)NCc1ccc(Cl)cc1Cl,0,0,0,0,-
Cc1nc2ccc([N+](=O)[O-])cc2c(=O)n1Cc1ccc(Cl)cc1,82.8,0,0,0,84.8
O=C(CSc1nc2ncc(Cl)cc2[nH]1)N(Cc1ccccc1)C1CCS(=O)(=O)C1 (stereo not drawn),0,0,0,0,-
COCCNC(=O)C1(C)CCCN(C(=O)c2ccccc2F)C1 (stereo not drawn),0,0,0,0,-
O=C(Nc1ccccc1)c1ccc(S(=O)(=O)N2CCCC2)cc1,0,0,0,0,-
CN(C)c1nc(N2CCN(c3ccccc3)CC2)c(C#N)c(=O)o1,0,0,0,0,-
COc1ccc(N2CC(C(=O)NNC(=O)c3ccc(Br)cc3)CC2=O)c(OC)c1 (stereo not drawn),0,0,0,0,-
CC(C)(C)NC(=O)C(c1ccccc1)N(C(=O)CNC(=O)c1cccs1)c1cccnc1 (stereo not drawn),0,0,0,0,-
COc1ccc2c(c1)C(=O)N1[C@H]3c4cc(OC)ccc4OC[C@@H]3[C@H](c3ccccc3)[C@]1(C)C(=O)N2,72,0,0,0,0
CCN1C(=O)[C@H]2[C@@H](c3ccc(C)cc3)N3C(=O)N(c4cccc(Cl)c4)C(=O)[C@@]3(Cc3ccc(Cl)cc3)[C@H]2C1=O,86,0,0,0,53
O=C(c1ccccc1)N1CCN(C(=S)NCc2ccco2)CC1,0,0,0,0,-
CCc1ccc(CN(C)CC(=O)Nc2ccc(S(=O)(=O)N3CCOCC3)cc2)cc1,0,0,0,0,-
CS(=O)(=O)N(CC(=O)NCCSCc1cccc(Cl)c1)c1ccccc1F,0,0,0,0,-
O=C(Nc1cc(S(=O)(=O)N2CCCCC2)ccc1N1CCCCC1)C1CC1,0,0,0,0,-
O=C(COC(=O)c1cc([N+](=O)[O-])ccc1N1CCOCC1)NCc1ccc(Cl)cc1Cl,93,0,0,0,93
O=[N+]([O-])c1ccc2ncnc(N3CCN(Cc4ccc5c(c4)OCO5)CC3)c2c1,81.7,0,0,0,86.6
CCOC(=O)c1c(S(=O)(=O)NCCCc2ccco2)c(C)n(C)c1C,0,0,0,0,-
Cc1cccc(C)c1Cn1c(C)c(C(=O)NCc2ccc([N+](=O)[O-])cc2)sc1=O,60.9,0,0,0,62.2
O=S(=O)(c1ccc(-c2csc(-c3cccnc3)n2)cc1)N1CCOCC1,78.7,0,0,0,82.4
COc1cc(/C=C/C(=O)N2CCCc3ccccc32)cc(OC)c1OC,0,0,0,0,-
Cc1ccccc1-n1nc2c(c1NC(=O)COc1ccc(Cl)cc1)CS(=O)C2 (stereo not drawn),0,0,0,0,-
SMILES,FAS TE block,SENP1 FRET inh,ABCB6 inh MLPCN,hiPSC survival,FAS-TE conf
Cc1ccc(S(=O)(=O)N2[C@@H](c3ccc(F)cc3)C(C(=O)O)=CC[C@H]2c2cccs2)cc1,0,0,0,0,-
CN(CCOc1ccc(Cl)cc1)C(=O)c1cc(-c2ccco2)nc2ccccc12,0,0,0,0,-
CCOc1ccccc1N1CCN(C(=O)/C=C/c2cccc([N+](=O)[O-])c2)CC1,0,0,0,0,-
COc1ccc(C2CC(c3ccccc3)=NN2S(=O)(=O)c2ccc(C)cc2)c(OC)c1 (stereo not drawn),58.1,0,0,0,0
Cc1ccc(S(=O)(=O)N(C)C)cc1NC(=O)CN1C(=O)NC(Cc2ccccc2)C1=O (stereo not drawn),0,0,0,0,-
Nc1c(N2CCOCC2)cc(Cl)c2nonc12,0,0,0,0,-
CC(C)(C)OC(=O)NCc1ccc(CNC(=O)c2[nH]cnc2C(=O)NCC(=O)OCc2ccccc2)cc1,66,0,0,0,76
O=C(COC(=O)c1cc([N+](=O)[O-])ccc1N1CCOCC1)NCc1ccccc1,83,0,0,0,90
OCCN(Cc1ccccc1)C(=S)Nc1ccc(Cl)cc1Cl,0,0,0,0,-
Oc1ccc(C[C@H]2CNCCN2CC2(c3ccccc3)CC2)cc1,0,0,0,0,-
O=C(Nc1nnc(-c2ccccc2F)s1)C1CCN(S(=O)(=O)c2ccc(Cl)cc2)CC1,0,0,0,0,-
NS(=O)(=O)c1ccc(CCNC(=O)COC(=O)c2cc([N+](=O)[O-])ccc2N2CCOCC2)cc1,0,0,0,0,-
Cc1nnc(Cc2ccccc2)c2n[nH]c(C)c12,0,0,0,0,-
Cc1cccc(N2C(=O)NC3(CCCCC3)C2=O)c1,0,0,0,0,-
O=C(Nc1nc(-c2ccc3ccccc3c2)cs1)C1CCN(S(=O)(=O)c2cccs2)CC1,87.6,0,0,0,0
O=C(CSc1nc2ccccc2c(=O)n1-c1ccccc1Cl)Nc1cccc(S(=O)(=O)N2CCOCC2)c1,95,0,0,0,0
COc1cc(C2NCC(c3ccc(Cl)cc3Cl)c3c2[nH]c2ccccc32)cc(OC)c1OC (stereo not drawn),66,0,0,0,0
Cc1nn(-c2ccccn2)c2c1C(c1ccccc1Cl)C1=C(N2)c2ccccc2C1=O (stereo not drawn),53.0,0,0,0,0
CCCCC(=O)Nc1nc(-c2ccc(S(=O)(=O)N3CCOCC3)cc2)cs1,87.6,0,0,0,91.5
O=C(Nc1nc(-c2ccc(S(=O)(=O)N3CCOCC3)cc2)cs1)c1ccccc1,0,0,0,0,-
C/C=C(\C)CN1CCN(c2ccccc2F)CC1,0,0,0,0,-
COc1cc(-c2nc(C(=O)NC3CCCCC3)cc3c2[nH]c2ccccc23)cc(OC)c1OC,83.5,0,0,0,0
COc1ccccc1C1CC(c2cccs2)=NN1C(=O)CCC(=O)O (stereo not drawn),0,0,0,0,-
O=[N+]([O-])c1ccc(NNS(=O)(=O)c2cc(Cl)ccc2Cl)nc1,0,0,0,0,-
CC1(C(=O)NS(=O)(=O)c2ccc(Cl)cc2)CCN1C(=O)CCc1ccc(Cl)cc1Cl (stereo not drawn),0,0,0,0,-
COC(=O)[C@]1(Cc2ccccc2)N[C@H](CN(C)C(=O)Nc2ccc(OC)cc2)[C@@H]2C(=O)N(Cc3ccccc3)C(=O)[C@@H]21,0,0,0,0,-
